# Source: PubChem
# TPT1 inhibitor – inhibitors of Candida albicans tRNA 2'-phosphotransferase TPT1; hit rate 0.81% among 300,000; inhibition, % at 5 µM; recombinant caTPT1, FP RNA substrate dephosphorylation;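 active = inhibition above the mean of all tested compounds plus 3 SD, set per screening campaign, cut at about 24% in these data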;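 also: plate controls were DMSO alone for no effect and ferristatin control at 100 nM for full effect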
# CSN deneddyl inh – inhibitors of human CSN-mediated cullin deneddylation | Q92905 | AID 651999 | Purified CSN, SCF-Nedd8-OG deneddylation, fluorescence polarization | inhibition, % at 12.5 µM | hit rate 0.38% among 360,000;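 active = pattern-corrected inhibition above about 35%, with an unprinted fluorescence ratio check between 0.5 and 1.5, limit read from the data, passing the limit was not always enough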;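 also: 0% = enzyme with substrate and 100% = substrate without enzyme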
#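 Assay system: purified human Csn5 enzyme expressed in HEK293T cells; Input: 0.24 nM Csn5 enzyme, final concentration; Reagent: 10 nM SCFSkp2-Nedd8OG; Compound dosing: 12.5 µM single point; Times: reaction 90 min, room temperature; Technique: fluorescence polarization readout.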
# NadD inh – inhibitors of Staphylococcus aureus NadD; hit rate 0.78% among 360,000; purified NadD enzyme, colorimetric absorbance read-out; inhibition, % at 20 µM; in the data active = inhibition above about 26%
# HNF4A DNA FP – change in binding of human HNF4 alpha to DNA; AID 1224865; activity change, % at 10 µM; hit rate 0.3% among 360,000; P41235; HNF4a-FITC DNA binding, fluorescence polarization, 1 h; in the data active = activity change above about 30%, passing the limit was not always enough
# Target sequence (P41235 whole entry, looked up): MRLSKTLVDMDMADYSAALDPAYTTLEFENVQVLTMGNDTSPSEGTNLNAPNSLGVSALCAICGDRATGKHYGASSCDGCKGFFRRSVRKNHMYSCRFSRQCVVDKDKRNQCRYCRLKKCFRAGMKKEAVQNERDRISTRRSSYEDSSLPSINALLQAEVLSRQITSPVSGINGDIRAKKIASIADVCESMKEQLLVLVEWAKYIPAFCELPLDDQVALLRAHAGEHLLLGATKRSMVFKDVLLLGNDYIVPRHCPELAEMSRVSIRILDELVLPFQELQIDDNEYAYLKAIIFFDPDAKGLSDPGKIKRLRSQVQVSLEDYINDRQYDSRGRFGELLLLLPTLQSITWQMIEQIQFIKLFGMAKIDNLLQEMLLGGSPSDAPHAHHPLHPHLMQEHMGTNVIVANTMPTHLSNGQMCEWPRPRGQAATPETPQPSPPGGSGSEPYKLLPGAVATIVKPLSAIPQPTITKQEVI
# PP1 inh – blocks human PP1-alpha phosphatase, a PP5 counter-screen; P62136; inhibition, % at 6.7 µM; purified PP1alpha, OMFP fluorescence; hit rate 0.9% among 320,000;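 active = inhibition above the mean inhibition of all tested compounds plus 3 SD, computed separately for each screening campaign, cut at about 15% in these data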
# Rpn11 inh – Rpn11 (human) deubiquitinase inhibition; O00487; human 26S proteasome, Ub4-pepOG fluorescence polarization; 20S core pre-blocked with epoxomicin; inhibition, % at 20 µM; hit rate 0.59% among 360,000; AID 588493;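 active = inhibition at 20 µM, scaled to each plate's controls, above about 33%, limit read from the data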
# Rpn11 inh conf – confirmation of human proteasome Rpn11 inhibitors. shares compounds with Rpn11 inh. purified human 26S proteasome, Ub4-pepOG fluorescence polarization; proteasome pretreated with epoxomicin. inhibition, % at 20 µM. hit rate 29% among 1,900. AID 602318
# MMP-2 counter – MMP-2 (human) inhibition counter-screen | AID 602330 | recombinant MMP-2, FRET peptide cleavage fluorescence | inhibition, % at 20 µM | hit rate 4% among 1,900 | shares compounds with Rpn11 inh;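 also: human MMP-2 activated beforehand with APMA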
# Thrombin FP – counter-screen for RPN11 inhibitors: inhibition of bovine thrombin. shares compounds with Rpn11 inh. bovine thrombin cleavage of Ub4-pepOG, fluorescence polarization. inhibition, % at 20 µM. hit rate 13% among 1,900. AID 602333;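 active = mean inhibition at least 40% at 20 µM, or signal 3 deviations below plate average, so some actives read negative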;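 also: plate controls were thrombin with DMSO for no effect and buffer wells lacking thrombin for full effect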
# Starred values were filed as active, the others as inactive; / = not tested or not shown; ! = not confirmed by another sample. This is a sample that favours compounds with a hit; in the whole collection about 2.7% have one here. Rule as the data show it, unless noted: active = inhibition above about 40%; inactive = the rest.
SMILES,TPT1 inhibitor,CSN deneddyl inh,NadD inh,HNF4A DNA FP,PP1 inh,Rpn11 inh,Rpn11 inh conf,MMP-2 counter,Thrombin FP
CCc1noc(C)c1C(=O)N1CCN(S(=O)(=O)c2ccc(Cl)s2)CC1,0,0,8,-2,2,-3,/,/,/
c1ccc(Cn2c(SCc3nc4ccccc4s3)nnc2-c2ccco2)cc1,17,45*,29,-20,7,74*,7,29,3
COc1ccc(CN2C(=O)c3cccnc3C2Nc2ccc(C)cc2)cc1 (centres undefined),4,-2,0,5,9,47*,-8,-14,-15
COc1ccc(C2C(C#N)=C(SC)NC3=C2C(=O)CC(C)(C)C3)cc1 (centres undefined),1,-3,-6,-2,4,2,/,/,/
CCCCc1ccc(/C=C(\C#N)C(N)=S)s1,/,0,-4,-2,/,1,/,/,/
Cc1ccnc(NC(=O)Nc2ccc3c(c2)N(C)C(=O)CS3)c1,4,13,9,14,2,84*,19,-49,15
C=CC[n+]1c(-c2ccc(OCC)cc2)csc1NNC(=O)Nc1ccccc1,12,1,4,-1,9,42*,-22,12,-28
Cc1ccc(OCc2cc(C(=O)N(C)Cc3cnn(-c4ccccc4C)c3)no2)cn1,0,-2,-1,-3,-2,-2,/,/,/
O=C(O)c1cc(N/N=C/c2cccc3ccccc23)ccc1Cl,4,-3,-6,-1,-3,1,/,/,/
COC(=O)c1cn(Nc2ncc(C(F)(F)F)cc2Cl)c(=O)c2ccccc12,1,4,-4,0,2,-1,/,/,/
NC(=O)COc1ccc(C(=O)NCC2(N3CCOCC3)CCCCC2)cc1,/,2,1,1,-4,1,/,/,/
CCCCN(C(=O)c1c(-c2ccccc2)noc1C)c1c(N)n(CCC)c(=O)[nH]c1=O,/,1,-4,-3,/,-5,/,/,/
Cc1ccc(SCCc2cc[n+](CC(=O)c3ccccc3)cc2)cc1,2,14,7,1,-3,38*,2,-7,-9
COc1ccc(Cc2nc3ccc(C(=O)N(C)CCCN4CCOCC4)cc3o2)cc1,-1,0,-3,-1,-3,-1,/,/,/
Cc1noc(C)c1NC(=O)N(C)C[C@H]1Oc2ccc(NS(=O)(=O)c3ccc(F)cc3)cc2C(=O)N([C@H](C)CO)C[C@@H]1C,/,0,-2,7,/,60*,-4,-7,5
CCC(C)Sc1ccc(-c2nc3cc(C)ccn3c2NC2CCCCC2)cc1 (centres undefined),/,21,10,45*!,/,115*,9,-43,-2
c1ccc(-n2nnnc2Sc2ncnc3sc4c(c23)CCCC4)cc1,-4,1,1,2,-2,47*,7,-18,1
Cc1[nH]n(C(N)=S)c(=O)c1N=Nc1cccc([N+](=O)[O-])c1C,0,-2,-4,0,0,-3,/,/,/
COCCCn1cnnc1SCc1nc2sc(C(C)=O)c(C)c2c(=O)[nH]1,16,8,-7,8,-1,51*,10,-52,23
CCOC(=O)N1CCN(Cc2nc3cc(NC(=O)CC(C)C)ccc3n2CC)CC1,5,-5,-7,-4,-5,-1,/,/,/
CC(C)Nc1nc(Oc2ccc(=O)n(-c3ccccc3)n2)nc(N(C)C)n1,-2,-1,0,-35,-6,44*,5,-7,2
COc1cc(-c2noc(CCC(=O)Nc3cccnc3)n2)cc(OC)c1OC,3,-1,10,7,-3,36*,-7,-6,-8
O=c1nc(Nc2ccc(Br)cc2)sc2ccc([N+](=O)[O-])cc12,-1,46*,27,-5,11,44*,-5,-1,-9
CCOc1cc(/C=C2\SC(=O)N=C2N)ccc1O,15,14,0,12,-6,51*,22,2,1
Cc1cc(NC(=O)c2cccc(S(=O)(=O)N(C)C)c2)n(-c2ccccn2)n1,0,1,-9,2,-2,92*,-2,-16,-18
SMILES,TPT1 inhibitor,CSN deneddyl inh,NadD inh,HNF4A DNA FP,PP1 inh,Rpn11 inh,Rpn11 inh conf,MMP-2 counter,Thrombin FP
FC(F)(F)c1cccc(NC(=S)Nc2ccc(Cl)c(Cl)c2)c1,1,1,1,5,-1,37*,-8,21,-24
CCN(CC)C(=O)c1sc(NC(=O)c2ccc3c(c2)OCO3)c(C#N)c1C,0,4,-2,-3,-3,-6,/,/,/
CS(=O)(=O)C1=NSC2=NC(=O)/C(=C\c3cccn3-c3ccccc3Cl)C(=N)N21,17,31,21,12,7,59*,79*,3,39
CCc1ccc(-c2nc(CN3CCC(C(=O)NCCN(CC)c4ccccc4)CC3)c(C)o2)cc1,-2,-2,-7,-2,0,10,/,/,/
O=C(NCc1ccccc1F)C1CCCN1S(=O)(=O)c1ccc(Cl)cc1 (centres undefined),-4,-1,-1,-3,1,0,/,/,/
O=C(CCNC(=O)c1ccc(Cl)cc1)Nc1ccc(S(=O)(=O)N2CCCCC2)cc1,2,-6,-3,2,4,-2,/,/,/
CCC(=O)Nc1c(C#N)c2nc3ccccc3nc2n1C1CCCCC1,1,32,2,12,-2,92*,6,-29,-5
CC(C)n1ncc(N2CCOCC2)c(Cl)c1=O,-1,-2,0,-1,-2,0,/,/,/
CNc1cnc(-c2ccccc2OC)cn1,/,-1,2,0,/,0,/,/,/
CCn1c(O)c(/C=N/N=C2CCCC2)c2ccc(C3=NNC(=O)CC3)cc21,12,8,-1,4,2,40*,35,-49,6
CCC1=NN2C(=N)/C(=C\c3cccn3-c3ccc(C)c(C)c3)C(=O)N=C2S1,0,10,18,5,13,18,/,/,/
CC(c1nnc(SCC(=O)c2c(N)n(C3CC3)c(=O)[nH]c2=O)n1-c1ccc(F)cc1)N(C)C (centres undefined),/,-4,-3,0,-2,1,/,/,/
CCOc1cc(/C=C2/N=C(C)C(C(=O)OC)=C2O)ccc1O,14,19,0,8,-3,51*,32,-73,20
Cc1ccc(NC(=O)CN(C)C(=O)c2cccc(-n3cccc3)c2)cc1,/,29,-1,-39,/,57*,85*,29,21
CC(C)c1ccc(/C=c2\sc3n(c2=O)C(N)=C(C#N)C(c2ccc(C(C)C)cc2)C=3C(N)=O)cc1 (centres undefined),/,-1,25,12,/,1,/,/,/
